This is an account of results in ChEMBL document CHEMBL1687761.

The test system of series [1] is CO/N=C(\C(=O)N[C@@H]1C(=O)N2C(C(=O)[O-])=C(C[N+]3(C)CCCC3)CS[C@H]12)c1csc(N)n1. Kind of series: (§1) Ratio of Kcat to Km for Escherichia coli BL21(DE3) VIM-2 W87F mutant beta-lactamase by spectrophotometer.
Series [2] has as its system C[C@@H](O)[C@H]1C(=O)N2C(C(=O)O)=C(SCCNC=N)C[C@H]12. The series is described as §1.
For series [3], the system named is CO/N=C(\C(=O)N[C@@H]1C(=O)N2C(C(=O)[O-])=C(C[N+]3(C)CCCC3)CS[C@H]12)c1csc(N)n1. Kind of series: (§2) Activity of Escherichia coli BL21(DE3) VIM-2 W87F mutant beta-lactamase by spectrophotometer.
The subject of series [4] is C[C@@H](O)[C@H]1C(=O)N2C(C(=O)O)=C(SCCNC=N)C[C@H]12. Described as §2.
Series [5] deals with CO/N=C(\C(=O)N[C@@H]1C(=O)N2C(C(=O)[O-])=C(C[N+]3(C)CCCC3)CS[C@H]12)c1csc(N)n1. Description: (§3) Ratio of Kcat to Km for Escherichia coli BL21(DE3) VIM-2 W87A mutant beta-lactamase by spectrophotometer.
Series [6] relates to C[C@@H](O)[C@H]1C(=O)N2C(C(=O)O)=C(SCCNC=N)C[C@H]12. The description is as §3.
For series [7], the system named is CO/N=C(\C(=O)N[C@@H]1C(=O)N2C(C(=O)[O-])=C(C[N+]3(C)CCCC3)CS[C@H]12)c1csc(N)n1. Description: (§4) Activity of Escherichia coli BL21(DE3) VIM-2 W87A mutant beta-lactamase by spectrophotometer.
Series [8] deals with C[C@@H](O)[C@H]1C(=O)N2C(C(=O)O)=C(SCCNC=N)C[C@H]12. The description is as §4.
Series [9] deals with Escherichia coli. Description: Ratio of Kcat to Km for Escherichia coli XL1-Blue VIM-2 A64W mutant beta-lactamase by spectrophotometer. In short, it runs like this:
(§5)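 Mutant enzyme expressed in E. coli BL21(DE3) in autoinducing ZYP-5052 medium. Purified by anion exchange at pH 7.2, then high-resolution anion exchange at pH 9.2, plus gel filtration in 50 mM HEPES-50 μM ZnSO4 pH 7.5 where needed. Identity confirmed by tryptic peptide mass fingerprint. Steady-state kinetics on β-lactam substrates were run under the conditions used for wild-type VIM-2.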

Series [10] has as its system Escherichia coli. Description: Ratio of Kcat to Km for Escherichia coli XL1-Blue wild-type IMP-1 beta-lactamase by spectrophotometer.
For series [11], the system named is Escherichia coli. Kind of series: Activity of Escherichia coli XL1-Blue wild-type IMP-1 beta-lactamase by spectrophotometer.
Series [12] concerns Escherichia coli. Kind of series: Activity of Escherichia coli XL1-Blue VIM-2 A64W mutant beta-lactamase by spectrophotometer. The procedure, abridged: as §5
Series [13] relates to Metallo-beta-lactamase (Escherichia coli), Q5U7L7 [W87F]. Kind of series: Activity of beta-lactamase VIM-2 W87F mutant expressed in Escherichia coli XL1-Blue isolated from 3.8 hrs grown culture. In short, it runs like this:
(§6)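 E. coli XL-1 carrying pLBII-VIM-2 (wild-type or W87F) was grown and sampled at the stated times, with cell density read as A600. Imipenem hydrolysis in crude cell extracts was read spectrophotometrically in 10 mM HEPES pH 7.5 with 50 μM ZnSO4 and 150 μM imipenem. Activity was normalized to cell density. Values are means of three independent measurements.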

Series [14] shares this test system. Kind of series: Activity of beta-lactamase VIM-2 W87F mutant expressed in Escherichia coli XL1-Blue isolated from 3.3 hrs grown culture. The procedure, abridged:
as §6

Series [15] has the same test system. Description: (§7) Activity of beta-lactamase VIM-2 W87F mutant expressed in Escherichia coli XL1-Blue isolated from […] grown culture.
For series [16] the test system is unchanged. Described as §7. The source holds these as a separate data set.
The test system is the same in series [17]. The series is described as §7. This is another data set of the same source.
Series [18] shares this test system. Kind of series: Activity of beta-lactamase VIM-2 W87F mutant expressed in Escherichia coli XL1-Blue isolated from 1.2 hrs grown culture. In short, it runs like this: (§8)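 Imipenem-hydrolyzing activity in crude cell extracts of E. coli XL-1 carrying pLBII-VIM-2 or pLBII-VIM-2-W87F. Read spectrophotometrically with 150 μM imipenem in 10 mM HEPES (pH 7.5) plus 50 μM ZnSO4. Activity normalized to culture density (A600). Means of three independent measurements.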

The test system is the same in series [19]. Kind of series: Activity of beta-lactamase VIM-2 W87F mutant expressed in Escherichia coli XL1-Blue isolated from 0.5 hrs grown culture. The procedure, abridged: as §6
For series [20], the target named is Metallo-beta-lactamase (Escherichia coli) (UniProt Q5U7L7). Description: Activity of beta-lactamase VIM-2 in Escherichia coli XL1-Blue isolated from 6 hrs grown culture. The procedure, abridged: as §6
For series [21] the target is unchanged. Kind of series: Activity of beta-lactamase VIM-2 in Escherichia coli XL1-Blue isolated from 5 hrs grown culture. The procedure, abridged: as §6
Series [22] shares this target. Description: Activity of beta-lactamase VIM-2 in Escherichia coli XL1-Blue isolated from 4.3 hrs grown culture. The procedure, abridged:
as §8

Series [23] shares this target. Kind of series: Activity of beta-lactamase VIM-2 in Escherichia coli XL1-Blue isolated from 3.8 hrs grown culture. The procedure, abridged: as §6
Series [24] shares this target. Description: Activity of beta-lactamase VIM-2 in Escherichia coli XL1-Blue isolated from 3.3 hrs grown culture. In short, it runs like this: as §6
For series [25] the target is unchanged. Description: (§9) Activity of beta-lactamase VIM-2 in Escherichia coli XL1-Blue isolated from […] grown culture.
Series [26] shares this target. The description is as §9. The source holds these as a separate data set.
For series [27] the target is unchanged. The series is described as §9. The source holds these as a separate data set.
Series [28] has the same target. Description: Activity of beta-lactamase VIM-2 in Escherichia coli XL1-Blue isolated from 1.2 hrs grown culture. The procedure, abridged: as §8
Series [29] has the same target. Description: Activity of beta-lactamase VIM-2 in Escherichia coli XL1-Blue isolated from 0.5 hrs grown culture. The procedure, abridged:
as §6

The test system of series [30] is Escherichia coli. Description: Ratio of Kcat to Km for Escherichia coli XL1-Blue IMP-1 W64A mutant beta-lactamase by spectrophotometer.
Series [31] has as its system Escherichia coli. Kind of series: Activity of Escherichia coli XL1-Blue IMP-1 W64A mutant beta-lactamase by spectrophotometer.
In series [32] the test system is Metallo-beta-lactamase (Escherichia coli), Q5U7L7 [W87F]. Description: Activity of beta-lactamase VIM-2 W87F mutant expressed in Escherichia coli XL1-Blue isolated from 4.3 hrs grown culture. The procedure, abridged:
as §8

Series [33] shares this test system. Description: Activity of beta-lactamase VIM-2 W87F mutant expressed in Escherichia coli XL1-Blue isolated from 5.0 hrs grown culture. In short, it runs like this:
as §6

For series [34] the test system is unchanged. Description: Activity of beta-lactamase VIM-2 W87F mutant expressed in Escherichia coli XL1-Blue isolated from 6.0 hrs grown culture. In short, it runs like this:
as §6

As for “Metallo-beta-lactamase (Escherichia coli) (from UniProt Q5U7L7) W87F”, the specificity constant (kcat/Km) (usually the turnover number divided by the Michaelis constant) was found to be 48000 M⁻¹ s⁻¹ in [1] and 3.7e+06 M⁻¹ s⁻¹ in series [2]. For the same molecule, the Km (commonly the substrate concentration at which the rate is half of its maximum) in series [3] is above 450 µM; in series [4], 6 µM. In addition, the kcat (commonly the number of substrate molecules converted per active site and unit of time at saturation) in [3] is above 20 s⁻¹; in series [4], 22 s⁻¹.
“Metallo-beta-lactamase (Escherichia coli) (from UniProt Q5U7L7) W87A”: the kcat/Km in [5] stood at 12000 M⁻¹ s⁻¹; in series [6], 5.4e+06 M⁻¹ s⁻¹. Also, the Km was above 350 µM in series [7] and 22 µM in series [8]. The kcat in [7] is above 4.5 s⁻¹; in [8], 119 s⁻¹.
`CC(C)(O/N=C(\C(=O)N[C@@H]1C(=O)N2C(C(=O)[O-])=C(C[n+]3ccccc3)CS[C@H]12)c1csc(N)n1)C(=O)O`: the specificity constant (kcat/Km) was 18000 M⁻¹ s⁻¹ in the series on Escherichia coli [9] and 180000 M⁻¹ s⁻¹ with Escherichia coli [10]. For the same molecule, the Km in the series with Escherichia coli [11] stood at 44 µM; with Escherichia coli [12] it was 40 µM. Further, the values for the kcat in the series with Escherichia coli [11] and in the series on Escherichia coli [12] were 8 s⁻¹ and 0.7 s⁻¹, respectively.
Consider `C[C@@H](O)[C@H]1C(=O)N2C(C(=O)O)=C(SCCNC=N)C[C@H]12`, for which the Activity in [13] was 4.7 nmol/mL/min; in [14], below 2.7 nmol/mL/min; in [15] it was below 2.7 nmol/mL/min; in [16], below 2.7 nmol/mL/min; in series [17] it was below 2.7 nmol/mL/min; in series [18], below 2.7 nmol/mL/min. For the same molecule, the Activity was below 2.7 nmol/mL/min in series [19]; 380 nmol/mL/min in [20]; 330 nmol/mL/min in series [21]; 270 nmol/mL/min in series [22]; 240 nmol/mL/min in series [23]; 170 nmol/mL/min in [24]. For the same molecule, the Activity in series [25] was 110 nmol/mL/min; in series [26], 39 nmol/mL/min; in series [27], 30 nmol/mL/min; in [28], below 2.7 nmol/mL/min; in [29], below 2.7 nmol/mL/min; in series [32] it was 4.7 nmol/mL/min. For the same molecule, the Activity in [33] was determined as 7.9 nmol/mL/min; in series [34], 9.5 nmol/mL/min. For the same molecule, the specificity constant (kcat/Km) stood at 550000 M⁻¹ s⁻¹ with Escherichia coli [30], 2.9e+06 M⁻¹ s⁻¹ with Escherichia coli [9] and 2.7e+06 M⁻¹ s⁻¹ in the series with Escherichia coli [10]. The Km in the series with Escherichia coli [31] is 120 µM; in the series on Escherichia coli [11], 25 µM; in the series with Escherichia coli [12] it was 21 µM. The kcat is 67 s⁻¹ with Escherichia coli [31], 68 s⁻¹ in the series on Escherichia coli [11] and 60 s⁻¹ in the series on Escherichia coli [12].
As to `O=C(Cc1cccs1)N[C@@H]1C(=O)N2C(C(=O)O)=C(/C=C/c3ccc([N+](=O)[O-])cc3[N+](=O)[O-])CS[C@H]12`, the kcat/Km came to 4.3e+06 M⁻¹ s⁻¹ in the series on Escherichia coli [30], 2.7e+07 M⁻¹ s⁻¹ in the series with Escherichia coli [9] and 1.4e+07 M⁻¹ s⁻¹ in the series with Escherichia coli [10]. For the same molecule, the Km was 160 µM in the series with Escherichia coli [31], 8.2 µM with Escherichia coli [11] and 10 µM with Escherichia coli [12]. The kcat in the series on Escherichia coli [31] came to 700 s⁻¹; with Escherichia coli [11], 130 s⁻¹; with Escherichia coli [12] it was 270 s⁻¹.
